Source: PubChem BioAssay
M4 antag: human M4 muscarinic receptor antagonists, primary screen, CHO cells, Fluo-8 calcium fluorescence. Muscarinic acetylcholine receptor M4 (Homo sapiens), P08173. CHO-hM4 cells, ACh EC80. inhibition, % at 3 µM. 0.73% of 360,000 active. AID 624125, 2012;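 active = inhibition above its plate's cutoff, the mean inhibition of sample wells plus 3 SD, cut at about 27% in these data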;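 note: 0% = acetylcholine EC80 with DMSO and 100% = DMSO without agonist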
Target sequence (P08173 whole entry, looked up): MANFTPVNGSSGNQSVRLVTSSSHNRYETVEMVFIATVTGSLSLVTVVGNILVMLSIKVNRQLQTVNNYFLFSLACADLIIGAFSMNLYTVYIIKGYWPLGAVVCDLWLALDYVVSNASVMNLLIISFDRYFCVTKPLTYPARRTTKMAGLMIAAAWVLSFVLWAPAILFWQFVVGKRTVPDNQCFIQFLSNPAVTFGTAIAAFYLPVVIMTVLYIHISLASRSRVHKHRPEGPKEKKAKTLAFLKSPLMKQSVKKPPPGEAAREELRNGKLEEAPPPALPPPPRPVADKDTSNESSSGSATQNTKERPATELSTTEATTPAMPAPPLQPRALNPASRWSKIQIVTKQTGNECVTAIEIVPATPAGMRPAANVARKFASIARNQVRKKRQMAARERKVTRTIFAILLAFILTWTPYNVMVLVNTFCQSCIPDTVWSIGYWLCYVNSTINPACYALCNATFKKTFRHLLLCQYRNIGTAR
M5 ag: human M5 muscarinic receptor agonists, primary screen, CHO-K1 cells, Fluo-8 calcium fluorescence; CHO-K1 hM5 cells; 0% DMSO wells, 100% maximal acetylcholine response; Muscarinic acetylcholine receptor M5 (Homo sapiens), P08912; 0.19% of 360,000 active; AID 624037, 2012; activation, % at 3 µM;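 active = activation above the run's mean over test compounds plus 3 SD, cut at about 23% in these data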;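 note: signal is peak over basal fluorescence ratio across the kinetic read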
M4 PAM: human M4 muscarinic receptor positive allosteric modulators, primary screen, CHO-K1 cells, Fluo-8 calcium fluorescence. 0.4% of 360,000 active. Muscarinic acetylcholine receptor M4 (Homo sapiens), P08173. CHO-K1 hM4/Gqi5, ACh EC20; 0% = ACh EC20, 100% = maximal ACh. activation, % at 3 µM;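 active = activation above its plate's cutoff, the mean activation of sample wells plus 3 SD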
CHRM5 antagonist: human M5 muscarinic receptor antagonists, primary screen, CHO cells, Fluo-8 calcium fluorescence; Muscarinic acetylcholine receptor M5 (Homo sapiens), P08912; CHO-hM5 cells, ACh EC80; inhibition, % at 3 µM; 0.59% of 360,000 active;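 active = inhibition above a per-plate cutoff, the mean of that plate's test compounds plus 3 SD, cut at about 27% in these data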;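 note: 0% = acetylcholine EC80 with DMSO and 100% = DMSO without agonist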
M4 ag: human M4 muscarinic receptor agonists, primary screen, CHO-K1 cells, Fluo-8 calcium fluorescence; Muscarinic acetylcholine receptor M4 (Homo sapiens), P08173; CHO-K1 hM4/Gqi5; vehicle 0%, full acetylcholine response 100%; activation, % at 3 µM; 0.14% of 360,000 active; AID 624127, 2012;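 active = activation above the run mean over all test wells plus 3 SD, cut at about 32% in these data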;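 note: peak over basal fluorescence ratio per well then scaled between controls; 0% = DMSO wells and 100% = acetylcholine at EC100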
CHRM5 PAM: human M5 muscarinic receptor positive allosteric modulators, primary screen, CHO-K1 cells, Fluo-8 calcium fluorescence | activation, % at 3 µM | CHO-K1 hM5, ACh EC20 PAM; 0% = ACh EC20, 100% = ACh EC100 | Muscarinic acetylcholine receptor M5 (Homo sapiens), P08912 | AID 624038, 2012 | 0.3% of 360,000 active;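 active = activation above the run cutoff, the mean activation of all test compounds plus 3 SD, cut at about 18% in these data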
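Probe or stimulus: acetylcholine, EC20 level; Assay system: human M5 receptor in CHO-K1 cells; Schedule: compound preincubation 140 s before EC20 acetylcholine addition; Technique: intracellular calcium via Fluo-8 fluorescence; Dosing: single-point, 3 µM nominal; Read-out basis: percent activation from peak-over-basal fluorescence ratio, scaled EC20-to-EC100 acetylcholine; Repeats: one well per compound, no replicates.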
The depositor's hits bear a star. This is a sample that favours compounds with a hit; in the whole collection about 1.8% have one here.

SMILES	M4 antag	M5 ag	M4 PAM	CHRM5 antagonist	M4 ag	CHRM5 PAM
O=[N+]([O-])c1cc(C(F)(F)F)cc([N+](=O)[O-])c1NCCNC(=S)Nc1cccc(F)c1	16.0	12.0	-31.0	28.0*	18.4	-25.6
CC(C)Nc1ccc(C(CC(N)=O)NC(=O)c2ccccc2)cc1[N+](=O)[O-] (centres undefined)	4.3	1.8	-3.9	-4.8	0.8	1.4
CC(=O)NCCC(=O)Nc1cc(S(=O)(=O)N2CCOCC2)ccc1Oc1ccc(F)cc1	3.3	-4.1	2.6	9.8	0.1	0.2
CCCc1cc2c(cc1N(C)S(=O)(=O)c1ccccc1)OCO2	5.2	-3.4	0.0	28.0*	-2.7	-12.2
CCCN1CN(Cc2ccccc2)CC2=C1CC(C)(C)CC2=O	-0.5	-1.6	6.4	-16.3	0.7	7.3
COc1cc(/C=C2\SC(=O)N(c3cccc(Cl)c3)C2=O)cc([N+](=O)[O-])c1O	-8.7	0.5	23.4*	-7.8	-0.1	11.1
NS(=O)(=O)c1ccc(CCNC(=O)c2cc(-c3cccs3)nc3ccccc23)cc1	15.7	-0.3	-14.6	9.3	16.8	-12.9
COc1ccc(OC)c(/C=N/NC(=O)C(=O)N2CCCC2)c1	-16.0	1.6	22.4*	6.3	-0.8	2.4
C=CCNC(=O)CSc1nnc(-c2ccccn2)n1Cc1ccccc1	1.6	-3.2	10.8	-4.1	1.3	22.1*
CCN1C(=O)[C@H]2[C@@H](c3ccc(-c4ccc(C(C)=O)cc4)cc3)N[C@@](Cc3ccccc3)(C(=O)OC)[C@H]2C1=O	-11.4	-1.3	23.8*	-2.4	2.2	-4.5
CCCCNc1nnc(CCn2nc(C)c(Br)c2C)s1	-6.2	-2.4	16.5	4.6	0.5	6.2
COc1ccc(NC(=O)CCc2nnc3ccc(NCc4ccco4)nn23)cc1	16.1	0.9	38.7*	13.8	17.5	28.1*
COc1cccc(/C=C/C(=O)OCC(=O)c2c[nH]c3ccccc23)c1	-1.6	-1.9	-3.8	9.2	18.2	-28.4
O=C(Nc1ccc(N2CCOCC2)c(S(=O)(=O)Nc2ccccc2Cl)c1)c1ccccc1	11.9	-4.7	-8.9	13.0	12.4	-23.8
COC(=O)CCc1c(C)[nH]c(=S)[nH]c1=O	-2.8	0.2	8.3	-14.1	1.1	11.2
CCN1CCN(c2ccc(NC(=O)c3ccc(OC)c(S(=O)(=O)N4CCCC4)c3)cc2)CC1	12.8	-9.6	-0.6	22.0	0.2	-18.8
COc1ccc(OC)c(NC(=O)CSc2nc(C)cs2)c1	2.8	0.7	45.5*	-17.8	-1.8	11.5
COc1ccc(N2CCN(C(=S)Nc3ccccc3)CC2)cc1	-2.8	1.4	-3.1	10.0	0.9	-3.2
CCN(CC)CCNC(=O)c1ccc(NC(=O)c2c(C)nn(-c3ccc(F)cc3)c2Cl)cc1	41.5*	-5.4	-20.9	48.7*	6.9	-16.3
CCc1cc(-c2nnn(CCC3COCCO3)c2C(C)(C)O)ccc1-c1cn(CCc2c[nH]c3ccccc23)nn1 (centres undefined)	-5.8	4.4	-4.0	-3.9	11.4	0.6
COc1cc(/C=C2/SC(=Nc3ccc(O)cc3)NC2=O)cc(OC)c1O	0.1	7.3	-2.6	0.1	9.2	3.0
Cc1ccc(OC(C)C(=O)Nc2ccncc2)cc1C (centres undefined)	0.7	-1.4	-8.3	22.7	9.2	-14.7
COc1ccc(CCNC(=O)C(=O)c2c(C)[nH]c3ccccc23)cc1	1.1	-8.6	-7.6	70.5*	13.2	-17.9
CN1CCN(c2ccc(CNC(=O)C3(C)Cc4c(-c5ccccc5)ccnc4O3)cc2)CC1 (centres undefined)	2.1	-2.8	0.3	-3.1	0.9	0.0
CCCCNc1c(-c2cccc(-c3cc(C(C)=O)cs3)c2)nc2ccc(C)cn12	26.4	-4.9	-11.4	19.8	20.8	-34.5
SMILES	M4 antag	M5 ag	M4 PAM	CHRM5 antagonist	M4 ag	CHRM5 PAM
COc1ccc(/C=C2\SC(N)=NC2=O)cc1	1.1	3.6	-6.1	2.2	0.4	-3.8
Cn1cnc(S(=O)(=O)Nc2ccc(Cl)c(C(F)(F)F)c2)c1	5.9	-5.4	14.9*	-15.7	1.0	11.1
COC(=O)C(Cc1ccccc1)NC(=O)CCNC(=O)c1ccc(Br)cc1 (centres undefined)	-12.8	-0.5	1.6	-0.8	2.2	2.6
O=C(CCNS(=O)(=O)c1ccc(OC(F)(F)F)cc1)Nc1cccc(S(=O)(=O)N2CCCC2)c1	-6.7	-5.0	-13.9	9.6	12.0	-6.8
CCN(CC)CCNC(=O)c1ccc(NC(=O)c2cn(-c3ccc(F)cc3)nc2-c2cccc(OC)c2)cc1	47.9*	-7.5	-17.9	66.7*	2.7	-18.8
CCCCCc1ccc(OCCCC[n+]2cccc(C)c2)c(CCCCC)c1	42.5*	-9.8	-16.8	21.3	0.9	-19.1
Cc1cccc(CN2CCN(C3CN(Cc4cn(Cc5ccc(Cl)cc5)nn4)S(=O)(=O)C3)CC2)c1 (centres undefined)	-1.9	2.0	-1.9	-0.4	3.8	-11.3
Cc1cccc(NC(=S)N(CCN(C)C)Cc2cc3cc(C)ccc3[nH]c2=O)c1	1.6	20.0	11.8	-0.1	1.8	7.6
CC1(C)C2CCC1(C)C(SC(=N)N)C2 (centres undefined)	-26.8	-4.2	5.6	8.9	5.2	3.8
CCN(CC)C(=O)N1c2ccccc2C=Cc2ccccc21	3.8	-8.0	-7.5	-1.4	-2.7	-8.8
COc1ccc(C(=O)Nc2cc(-c3ccccc3)nn2-c2ccccc2F)cc1	-4.1	-7.2	21.4	-12.9	-0.8	24.9*
CS(=O)(=O)c1ccc(Cl)c(NC(=O)COC(=O)c2ccc(F)cc2Cl)c1	1.9	5.2	5.3	-3.6	0.3	18.1*
COc1ccccc1NC(=O)c1cc(S(=O)(=O)N2CCCCCC2)ccc1F	-8.8	0.6	30.0*	15.3	34.3*	24.3*
Cc1ccc(NC(=O)Cn2nnc(C(=O)NCc3ccc4c(c3)OCO4)c2N)cc1	1.0	1.3	4.3	-17.8	2.8	18.1*
O=[N+]([O-])/C=C\c1ccc(N2CCCC2)c(F)c1	34.5*	63.6*	-22.8	78.0*	40.7*	-27.0
COC(=O)C1CCN(c2cc(=O)n(Cc3ccc(F)cc3)c(=O)[nH]2)CC1	3.4	3.4	-5.7	-7.7	0.6	0.7
COc1ccc(OCC(=O)NNC(=O)c2cccc(O)c2)cc1	-1.2	0.5	7.4	2.8	1.1	-3.5
